In ChEMBL document CHEMBL1121898, “Potential antiestrogens. Synthesis and evaluation of mammary tumor inhibiting activity of 1,2-dialkyl-1,2-bis(3'-hydroxyphenyl)ethanes” (1981):
Values joined by “and” are separate entries in the source; they are usually repeats but may differ in a detail not shown here. Equal entries are not always repeated. Active and inactive are the calls of the source.

Experiments:
[1] = species on record: Mus musculus; assay: Vaginal cornification test in mice at 0 ug; predominant cellular component leucocytes (diestrus); type: functional, organism-based
In short: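 Female NMRI mice (~15 g) were ovariectomized; castration was confirmed at 10 days by leucocyte smears. Mice were primed with estradiol 3-benzoate 0.2 μg, and only responders showing estrus were kept. Groups of three received sc test compound in 0.1 mL olive oil daily for 3 days. Saline vaginal smears were taken 6, 24, 30, 48 and 54 h after the last dose and scored by Allen-Doisy.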

[2] = tested on: MCF7; assay: Inhibition of estrogen receptor positive MCF-7 cell proliferation as percent treated/control cell number after 10 days at 10e-7 M and 10e-8 M 17-beta-estradiol; type: functional, Homo sapiens
In short: (§1)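 MCF-7 cells were grown in McCoy's 5a medium with fetal bovine serum stripped by DCC (0.5 h, 45 °C). Compounds were dissolved in ethanol (final ≤0.5%) and diluted in complete medium. Cells were seeded at 5×10^4 cells/plate. On day 10, three replicate plates per group were counted by Coulter counter, three counts per plate. Percent T/C = test/control. In a retest, compounds were given at 10^-7 M with 17β-estradiol at 10^-7 or 10^-8 M.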

[3] = species on record: Rattus norvegicus; assay: Progression of DMBA-induced hormone-dependent mammary carcinoma tumors in rats at 4.5 mg; type: functional
[4] = tested on: MCF7; assay: Inhibition of estrogen receptor positive MCF-7 cell proliferation as cell number after 10 days at 10e-6 M; type: functional, Homo sapiens; in short: as §1
[5] = tested on: MCF7; assay: Inhibition of estrogen receptor positive MCF-7 cell proliferation as percent treated/control cell number after 10 days at 10e-7 M; type: functional, Homo sapiens; in short: as §1
[6] = species on record: Rattus norvegicus; assay: Percent change in DMBA-induced hormone-dependent mammary carcinoma tumor area at 4.5 mg after 28 days; type: functional
In short: (§2)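 DMBA-induced, hormone-dependent mammary adenocarcinoma in SD rats. Rats bearing at least one tumor >140 mm² were placed in groups of ten. Compound was given sc as a single dose (mg/kg) daily Monday–Thursday and a double dose on Friday. Tumors were counted at the start and as new tumors; responses were scored as complete remission (not palpable), partial remission (≥50% reduction), no change or progression. Tumor area and body weight were recorded as % change.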

[7] = biological target: T1, Estrogen receptor (Mus musculus) (UniProt O08537+P19785); assay: Estrogenic activity in uterotrophic test in mice at 300 ug; type: functional
T1 sequence (O08537 whole entry, looked up): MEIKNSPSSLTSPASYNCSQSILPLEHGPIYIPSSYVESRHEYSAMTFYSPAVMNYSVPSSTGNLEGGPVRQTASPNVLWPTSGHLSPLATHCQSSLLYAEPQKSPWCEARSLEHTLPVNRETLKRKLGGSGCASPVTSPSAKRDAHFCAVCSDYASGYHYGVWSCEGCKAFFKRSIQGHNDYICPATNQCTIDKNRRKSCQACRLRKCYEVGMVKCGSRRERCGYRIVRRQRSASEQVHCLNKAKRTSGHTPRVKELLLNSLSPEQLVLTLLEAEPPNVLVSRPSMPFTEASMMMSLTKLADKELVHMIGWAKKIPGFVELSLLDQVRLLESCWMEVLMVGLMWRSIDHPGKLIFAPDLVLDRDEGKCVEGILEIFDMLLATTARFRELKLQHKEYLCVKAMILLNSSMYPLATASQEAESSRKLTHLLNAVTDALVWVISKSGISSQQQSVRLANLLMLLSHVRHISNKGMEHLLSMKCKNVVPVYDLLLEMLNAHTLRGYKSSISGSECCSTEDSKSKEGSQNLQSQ
T1 sequence (P19785 whole entry, looked up): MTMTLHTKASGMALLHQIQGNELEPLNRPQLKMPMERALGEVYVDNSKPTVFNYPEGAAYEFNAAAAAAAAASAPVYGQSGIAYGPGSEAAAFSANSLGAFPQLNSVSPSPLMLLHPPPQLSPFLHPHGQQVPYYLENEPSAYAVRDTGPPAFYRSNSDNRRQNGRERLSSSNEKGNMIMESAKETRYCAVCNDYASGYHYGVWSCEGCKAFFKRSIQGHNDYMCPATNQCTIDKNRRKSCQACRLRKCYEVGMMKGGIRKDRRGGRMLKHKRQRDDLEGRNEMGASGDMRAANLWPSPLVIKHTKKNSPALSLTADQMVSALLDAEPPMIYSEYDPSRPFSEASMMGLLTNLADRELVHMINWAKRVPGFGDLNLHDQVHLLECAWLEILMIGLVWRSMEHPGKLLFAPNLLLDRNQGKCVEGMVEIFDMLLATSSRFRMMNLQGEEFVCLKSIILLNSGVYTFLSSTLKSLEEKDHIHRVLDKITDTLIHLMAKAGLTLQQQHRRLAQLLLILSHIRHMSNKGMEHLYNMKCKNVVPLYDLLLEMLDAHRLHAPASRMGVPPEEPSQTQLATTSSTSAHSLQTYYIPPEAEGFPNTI
In short: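 Immature (20-day-old) female NMRI mice, 14.5 ± 1.2 g, randomized into groups of 10. Given the test compound sc daily for 3 days in 0.1 mL olive oil. Uteri removed 24 h after the last injection; uterine weight taken as the read-out, means ± SD. Dose in μg.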

[8] = tested on: MCF7; assay: (§3) Inhibition of estrogen receptor positive MCF-7 cell proliferation as cell number after 10 days at 10e-7 M; type: functional, Homo sapiens; in short: as §1
[9] = tested on: MCF7; assay: Inhibition of estrogen receptor positive MCF-7 cell proliferation as cell number after 10 days at 10e-7 M and 10e-8 M 17-beta-estradiol; type: functional, Homo sapiens; in short: as §1
[10] = tested on: MCF7; assay: Inhibition of estrogen receptor positive MCF-7 cell proliferation as cell number after 10 days at 10e-8 M; type: functional, Homo sapiens; in short: as §1
[11] = tested on: Estrogen receptor (Bos taurus); assay: Displacement of [3H]estradiol from calf estrogen receptor
[12] = species on record: Rattus norvegicus; assay: Percent change in body weight DMBA-induced hormone-dependent mammary carcinoma tumors in rats at 9 mg for 7 days; type: functional
[13] = biological target: T1, Estrogen receptor (Mus musculus); assay: Antiestrogenic activity in uterotrophic test in mice at 0 ug; type: functional
In short: (§4)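 Immature female NMRI mice, 20 days old (14.5 ± 1.2 g), randomly grouped 10 per group. Each received a daily sc injection for 3 days of 0.1 mL olive oil solution containing test compound, together with estrone to stimulate uterine growth. Uteri were removed 24 h after the last injection and weighed. Results are reported as % inhibition of the estrone-stimulated uterine weight gain, mean ± SD.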

[14] = tested on: MCF7; assay: Inhibition of estrogen receptor positive MCF-7 cell proliferation as percent treated/control cell number after 10 days at 10e-7 M with 10e-7 M 17-beta-estradiol; type: functional, Homo sapiens; in short: as §1
[15] = tested on: MCF7; assay: Inhibition of estrogen receptor positive MCF-7 cell proliferation as cell number after 10 days at 10e-9 M; type: functional, Homo sapiens; in short: as §1
[16] = biological target: T1, Estrogen receptor (Mus musculus); assay: Antiestrogenic activity in uterotrophic test in mice at 5 ug; type: functional; in short: as §4
[17] = tested on: MCF7; assay: Inhibition of estrogen receptor positive MCF-7 cell proliferation as percent treated/control cell number after 10 days at 10e-8 M; type: functional, Homo sapiens; in short: as §1
[18] = species on record: Rattus norvegicus; assay: Initial tumor number of DMBA-induced hormone-dependent mammary carcinoma in rats at 9 mg; type: functional; in short: as §2
[19] = tested on: MCF7; assay: Inhibition of estrogen receptor positive MCF-7 cell proliferation as percent treated/control cell number after 10 days at 10e-6 M; type: functional, Homo sapiens; in short: as §1
[20] = tested on: MCF7; assay: as §3; type: functional, Homo sapiens; in short: as §1; remark: listed apart in the source
[21] = tested on: MCF7; assay: Inhibition of estrogen receptor positive MCF-7 cell proliferation as percent treated/control cell number after 10 days at 10e-9 M; type: functional, Homo sapiens; in short: as §1
[22] = species on record: Mus musculus; assay: Predominant components of vaginal smear at a compound concentration of 500 ug was determined using vaginal cornification test; leucocytes (</= 50%), nucleated and cornified, nucleated cellscharacteristic of antiestrogens; type: functional, organism-based
[23] = biological target: T1, Estrogen receptor (Mus musculus); assay: Antiestrogenic activity in uterotrophic test in mice at 0 ug (experiment 2); type: functional; in short: as §4
[24] = biological target: T1, Estrogen receptor (Mus musculus); assay: Antiestrogenic activity in uterotrophic test in mice at 0 ug (experiment 1); type: functional; in short: as §4
[25] = biological target: T1, Estrogen receptor (Mus musculus); assay: Inhibitory activity in mouse uterine weight test at 500 ug (experiment 2); type: functional
In short: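 Immature female NMRI mice, 20 days old (14.5 ± 1.2 g), in random groups of 10. They received sc injections daily for 3 days of 0.1 mL olive oil containing test compound, with estrone 0.1 μg given to stimulate uterine growth. Uteri were removed 24 h after the last injection and weighed (mean ± SD). Result is percent inhibition of the estrone-stimulated uterine weight gain.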

[26] = species on record: Rattus norvegicus; assay: Initial tumor number of DMBA-induced hormone-dependent mammary carcinoma in rats at 4 mg; type: functional; in short: as §2
[27] = species on record: Rattus norvegicus; assay: Percent unchanged tumor size of DMBA-induced hormone-dependent mammary carcinoma tumors in rats at 2 mg; type: functional
[28] = species on record: Rattus norvegicus; assay: Complete remission of DMBA-induced hormone-dependent mammary carcinoma tumors in rats at 1 mg; type: functional
In short: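 Female SD rats bearing DMBA-induced, hormone-dependent mammary adenocarcinoma, with at least one tumor >140 mm², were grouped in tens. Dosing was sc per kg body weight: a single dose daily Monday–Thursday and a double dose Friday. Ovariectomy served as the comparison arm. Complete remission was defined as a tumor no longer palpable. Body weight and tumor area changes were also recorded.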

[29] = species on record: Mus musculus; assay: Predominant components of vaginal smear at a compound concentration of 50 ug was determined using vaginal cornification test; leucocytes (</= 50%), nucleated and cornified, nucleated cellscharacteristic of antiestrogens; type: functional, organism-based
[30] = species on record: Rattus norvegicus; assay: Percent change in body weight DMBA-induced hormone-dependent mammary carcinoma tumors in rats at 2 mg for 7 days; type: functional
In short: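 Sprague-Dawley rats with DMBA-induced, hormone-dependent mammary adenocarcinoma; animals with at least one tumor over 140 mm² were grouped in tens. Dosed subcutaneously in mg/kg body weight: a single daily dose Monday to Thursday, doubled on Friday. Percent change in body weight was recorded over the test alongside tumor area and remission counts, with untreated controls.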

[31] = biological target: T1, Estrogen receptor (Mus musculus); assay: Antiestrogenic activity in uterotrophic test in mice at 500 ug (experiment 2); type: functional; in short: as §4

Ka [11]	Structure (SMILES)	Activity [1]	T/C [2]	Cell number [4]	T/C [5]	Cell number [8]	Cell number [9]	Cell number [10]	T/C [14]	Cell number [15]	T/C [17]	T/C [19]	Cell number [20]	T/C [21]	other results
9.1e+07 M⁻¹	CCCC(c1cccc(O)c1)C(CCC)c1cccc(O)c1 (stereo not given)	inactive	93%	23300	66% and 68%	29700	6100	34300	84%	30700	78%	53%	4300	71%	Tumors [3]: 36%; Change [6]: 109%; Effect [7]: 28.4; Change [12]: -2.7%; Effect [13]: 9.9; Effect [16]: 30.4; No. of tumors [18]: 22
2e+08 M⁻¹	CCC(c1cccc(O)c1)C(CC)c1cccc(O)c1 (stereo in doubt; 20)	inactive	78%	11900	70% and 63%	27700	5100	27900	84%	32100	64%	27%	4700	73%	Activity [22]: Weak activity; Effect [23]: 10; Effect [24]: 12.5; inhibition [25]: 40%; No. of tumors [26]: 37; Tumors [27]: 30%; Tumors [28]: 21%; Activity [29]: Weak activity; Change [30]: -1.5%; Effect [31]: 30.9
